Measured values as given in ChEMBL document CHEMBL5107950, “Structure-based design of haloperidol analogues as inhibitors of acetyltransferase Eis from Mycobacterium tuberculosis to overcome kanamycin resistance” (RSC Med Chem, 2021).
≈ marks a conversion by molar mass, not a printed value. Calls of active or inactive are those of the source. No cut-off for these calls is given here.

How the values were obtained:
[1] = target: T1, N-acetyltransferase Eis (Mycobacterium tuberculosis (strain ATCC 25618 / H37Rv), UniProt P9WFK7); test: Inhibition of Mycobacterium tuberculosis Eis assessed as Eis-mediated kanamycin acetylation preincubated for 10 mins followed by substrate addition and measured for 2 to 5 mins using acetyl-CoA as substrate in presence of kanamycin by UV-Vis spectroscopy analysis
T1 sequence (P9WFK7 whole entry): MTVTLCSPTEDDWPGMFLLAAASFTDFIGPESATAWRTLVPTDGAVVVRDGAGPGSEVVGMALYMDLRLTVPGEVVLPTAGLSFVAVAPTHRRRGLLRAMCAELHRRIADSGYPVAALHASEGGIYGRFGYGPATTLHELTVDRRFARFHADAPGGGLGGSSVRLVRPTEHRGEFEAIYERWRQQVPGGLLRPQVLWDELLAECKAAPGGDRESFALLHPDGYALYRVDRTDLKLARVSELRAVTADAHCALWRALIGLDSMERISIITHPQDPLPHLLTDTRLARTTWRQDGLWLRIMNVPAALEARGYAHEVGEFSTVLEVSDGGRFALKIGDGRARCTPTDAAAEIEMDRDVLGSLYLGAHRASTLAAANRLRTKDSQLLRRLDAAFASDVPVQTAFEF
How it was run: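 Recombinant Eis (1 µM) mixed with KAN (400 µM) in 50 mM Tris-HCl pH 8.0 and preincubated 10 min with 5-fold serially diluted inhibitor (10% DMSO in buffer). Reaction started with AcCoA and DTNB (2 mM each, as added). Absorbance read every 30 s for 20 min. Initial rates (first 2-5 min) fitted to Hill plot for IC50. At least triplicate.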

[2] = tested on: Mycobacterium tuberculosis; test: Potentiation of kanamycin-induced antibacterial activity against Mycobacterium tuberculosis H37Rv assessed as kanamycin MIC incubated for 1 day followed by kanamycin addition for 6 days and by Alamar blue assay; type: functional; conditions: 168 h, time 7 day
How it was run: (§1)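 Mtb in 7H9 + 10% ADC, 0.05% Tween 80, 0.4% glycerol at 37 °C. Inoculum adjusted to OD600 0.2, diluted 1:25. Cells preincubated 24 h at 37 °C with compound (100 µL of 200 µM solution). KAN then added: H37Rv at 2.5 and 1.25 µg/mL; K204 at 10, 5, 2.5, 1.25 µg/mL. Incubated 6 days, AlamarBlue added, colour read at 24 and 48 h. MIC = lowest KAN with no colour change. At least twice in duplicate.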

[3] = tested on: Mycobacterium tuberculosis; test: Potentiation of kanamycin-induced antibacterial activity against Mycobacterium tuberculosis K204 assessed as kanamycin MIC incubated for 1 day followed by kanamycin addition for 6 days and by Alamar blue assay; type: functional; conditions: K204, 168 h, time 7 day; how it was run: as §1
[4] = target: T1, N-acetyltransferase Eis; test: Competitive inhibition of Mycobacterium tuberculosis Eis assessed as reduction in Eis-mediated kanamycin acetylation preincubated for 10 mins followed by substrate addition and measured for 2 to 5 mins using acetyl-CoA as substrate in presence of kanamycin by Lineweaver-Burk plot analysis
How it was run: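 Same DTNB-coupled Eis acetylation assay used for IC50, run as Michaelis-Menten kinetics with inhibitor at 0-1 μM. Vmax and Km from these fits used to determine mode of inhibition. Quadruplicate.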

[5] = tested on: Mycolicibacterium smegmatis; test: Antibacterial activity against Mycobacterium smegmatis mc2 155 assessed as inhibition of bacterial growth incubated upto 3 weeks hrs by resazurin dye based double-dilution method; type: functional; conditions: mc2 155, 504 h
How it was run: (§2)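 Double-dilution broth MIC. Media: M. smegmatis, Mueller-Hinton; M. abscessus, 7H9 + 0.05% Tween80 + 0.4% glycerol; mc²6230, 7H9 + 0.05% tyloxapol, 0.5% glycerol, 10% OADC, 0.2% casamino acids, 24 µg/mL pantothenate; other mycobacteria, 7H9 + 0.05% Tween80, 0.4% glycerol, 10% ADC. Inoculum from agar set to 0.5 McFarland, then diluted 1:100.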

[6] = tested on: Mycobacteroides abscessus; test: Antibacterial activity against Mycobacterium abscessus ATCC 19977 assessed as inhibition of bacterial growth incubated upto 3 weeks hrs by resazurin dye based double-dilution method; type: functional; conditions: ATCC 19977, 504 h; how it was run: as §2
[7] = tested on: Mycobacterium intracellulare; test: Antibacterial activity against Mycobacterium intracellulare ATCC 13950 assessed as inhibition of bacterial growth incubated upto 3 weeks hrs by resazurin dye based double-dilution method; type: functional; conditions: ATCC 13950, 504 h; how it was run: as §2
[8] = tested on: Mycobacterium avium; test: Antibacterial activity against Mycobacterium avium ATCC 25921 assessed as inhibition of bacterial growth incubated upto 3 weeks hrs by resazurin dye based double-dilution method; type: functional; conditions: ATCC 25921, 504 h; how it was run: as §2
[9] = tested on: Mycobacterium tuberculosis; test: Antibacterial activity against Mycobacterium tuberculosis H37Ra ATCC NRS22 assessed as inhibition of bacterial growth incubated upto 3 weeks hrs by resazurin dye based double-dilution method; type: functional; conditions: H37Ra ATCC NRS22, 504 h; how it was run: as §2
[10] = tested on: Mycolicibacterium smegmatis; test: Synergistic antibacterial activity against Mycobacterium smegmatis mc2 155 assessed as fold reduction in MIC value at 8 ug/ml in presence of spectinomycin by checkerboard assay; type: functional; conditions: dose 8 µg/ml
[11] = tested on: Mycolicibacterium smegmatis; test: Synergistic antibacterial activity against Mycobacterium smegmatis mc2 155 assessed as fold reduction in MIC value at 8 ug/ml in presence of clarithromycin by checkerboard assay; type: functional; conditions: dose 8 µg/ml
[12] = tested on: Mycobacterium tuberculosis; test: Antibacterial activity against Mycobacterium tuberculosis H37Rv assessed as inhibition of bacterial growth at 100 uM incubated for 24 hrs by Alamar blue assay; type: functional, organism-based
[13] = tested on: Mycobacterium tuberculosis; test: Antibacterial activity against Mycobacterium tuberculosis K204 assessed as inhibition of bacterial growth at 100 uM incubated for 24 hrs by Alamar blue assay; type: functional, organism-based
[14] = tested on: Escherichia coli; test: Antibacterial activity against Escherichia coli MC1061 assessed as inhibition of bacterial growth incubated upto 3 weeks hrs by resazurin dye based double-dilution method; type: functional, organism-based
[15] = tested on: A549; test: Cytotoxicity against human A549 cells assessed as reduction in cell viability at 25 uM incubated for 24 hrs by resazurin assay; type: toxicity, cell-based; conditions: a549, 24 h
How it was run: (§3)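 Resazurin viability assay in DMEM + 10% FBS, 1% penicillin/streptomycin, 37 °C, 5% CO₂. Seeding: HEK-293 and J774A.1 at 1×10^4 cells/mL, A549 at 5×10^3 cells/mL. After 24 h, compounds added (0.78-200 μM, 0.5% DMSO final). Resazurin added 24 h later, read after 6 h. 1% Triton X as positive control. Quadruplicate.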

[16] = tested on: HEK293; test: Cytotoxicity against human HEK293 cells assessed as reduction in cell viability at 25 uM incubated for 24 hrs by resazurin assay; type: toxicity, cell-based; conditions: hek293, 24 h; how it was run: as §3
[17] = tested on: J774.A1; test: Cytotoxicity against mouse J774.A1 cells assessed as reduction in cell viability at 25 uM incubated for 24 hrs by resazurin assay; type: toxicity, cell-based; conditions: j774.a1, 24 h; how it was run: as §3
[18] = Metabolic stability in human liver microsomes at 2 to 4 uM incubated for 30 mins by LC-MS/MS analysis; type: ADME, Microsome; conditions: dose 2-4 µM, read-out: Stability
[19] = Metabolic stability in mouse liver microsomes at 2 to 4 uM incubated for 30 mins by LC-MS/MS analysis; type: ADME, Microsome; conditions: dose 2-4 µM, read-out: Stability
[20] = tested on: HEK293; test: Cytotoxicity against human HEK293 cells assessed as reduction in cell viability at 200 uM incubated for 24 hrs by resazurin assay; type: toxicity, cell-based; conditions: hek293, 24 h; how it was run: as §3
[21] = tested on: A549; test: Cytotoxicity against human A549 cells assessed as reduction in cell viability at 50 to 200 uM incubated for 24 hrs by resazurin assay; type: toxicity, cell-based; conditions: a549, 24 h, dose 50-200 µM; how it was run: as §3
[22] = tested on: J774.A1; test: Cytotoxicity against mouse J774.A1 cells assessed as reduction in cell viability at 100 uM incubated for 24 hrs by resazurin assay; type: toxicity, cell-based; conditions: j774.a1, 24 h; how it was run: as §3
[23] = tested on: J774.A1; test: Cytotoxicity against mouse J774.A1 cells assessed as reduction in cell viability at 50 uM incubated for 24 hrs by resazurin assay; type: toxicity, cell-based; conditions: j774.a1, 24 h; how it was run: as §3
[24] = tested on: A549; test: Cytotoxicity against human A549 cells assessed as reduction in cell viability at 100 to 200 uM incubated for 24 hrs by resazurin assay; type: toxicity, cell-based; conditions: a549, 24 h, dose 100-200 µM; how it was run: as §3

SMILES	IC50 [1] [nM]	MIC [2] [µg/mL]	MIC [3] [µg/mL]	Ki [4] [nM]	MIC [5] [µM]	MIC [6] [µM]	MIC [7] [µM]	MIC [8] [µM]	MIC [9] [µM]	fold change (FC) [10]	fold change (FC) [11]	Activity [20]	Activity [22]	other results
O=C(CCCN1CCC(O)(c2ccc(Br)cc2)CC1)c1ccc(F)cc1 [BROMPERIDOL]	520	≤ 1.25	5	240	> 62.5	> 62.5	62.5 (≈ 26.3 µg/mL)	62.5 (≈ 26.3 µg/mL)	> 62.5	16	4			
CC(C)(C)c1ccc(C(=O)CCCN2CCC(O)(c3ccc(Br)cc3)CC2)cc1	> 200000				15.6 (≈ 7.15 µg/mL)	> 62.5	7.8 (≈ 3.58 µg/mL)	7.8 (≈ 3.58 µg/mL)	3.9 (≈ 1.79 µg/mL)	16	4			inhibition [12]: Active; inhibition [13]: Active; inhibition [14]: Active; Activity [15]: Toxic; Activity [16]: Toxic; Activity [17]: Toxic; remaining at 0.5 h [18]: 56%; remaining at 0.5 h [19]: 58%
O=C(CCCN1CCC(O)(c2ccc(Cl)cc2)CC1)c1ccc(F)cc1 [HALOPERIDOL]	390	≤ 1.25	5	390	> 62.5	> 62.5	62.5 (≈ 23.5 µg/mL)	62.5 (≈ 23.5 µg/mL)	31.3 (≈ 11.8 µg/mL)	16	4	Non-Toxic	Toxic	Activity [21]: 70%; Activity [23]: 100%
O=C(CCCN1CCC(O)(c2ccc(Cl)cc2)CC1)c1ccc(Br)cc1	> 200000	≤ 1.25	> 10		> 62.5	> 62.5	> 62.5	> 62.5	31.3 (≈ 13.7 µg/mL)			Non-Toxic	100%	Activity [24]: 70%
